Source: ChEMBL document CHEMBL5724801, “EUbOPEN Chemogenomics Library - Multiplex” (2024)
“And” between values parts separate entries of the source, which are not always exact repeats. Equal entries are not always repeated.

Tested on: U2OS
Assay: Multiplex assay against U2OS
Format: toxicity, cell-based
Conditions: human
Outline: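 Phenotypes for tubulin, mitochondrial mass and membrane permeability are expressed as per cents of healthy-nucleus cells. Cells were stained live at seeding with Hoechst33342, BioTracker Green Microtubule Cytoskeleton Dye, MitoTracker Red and Annexin V Alexa Fluor 680, then imaged after compound addition on a CQ1 microscope at 37°C and 5% CO2. Machine-learning gating in CellPathfinder separated Hoechst high-intensity objects from normal cells, divided normal cells by nuclear state (healthy, pyknosed, fragmented) and divided pyknosed cells into mitotic or apoptotic.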

[1] = 12 h, 1 µM, compound concentration 1 uM
[2] = 12 h, 10 µM, compound concentration 10 uM
[3] = 24 h, 1 µM, compound concentration 1 uM
[4] = 24 h, 10 µM, compound concentration 10 uM
[5] = 48 h, 1 µM, compound concentration 1 uM
[6] = 48 h, 10 µM, compound concentration 10 uM

C[C@H](C[C@H](N)C(=O)O)C(=O)O [2S,4R-4-METHYLGLUTAMATE]
Population Apoptotic (%) [1]: 31.91% and 61.54% | Population Fragmented Nuclei (%) [1]: 3.36% and 4% | Population Healthy Nuclei (%) [1]: 85.37% and 85.6% | Population Hoechst High Intensity Objects (%) [1]: 0% | Population Membrane Permeable-Phenotype (%) [1]: 2.25% and 5.61% | Population Mitochondria Different-Phenotype (%) [1]: 0% and 3.74% | Population Mitotic Cells (%) [1]: 68.09% and 38.46% | Population Normal (%) [1]: 100% | Population Pyknosed Nuclei (%) [1]: 11.27% and 10.4% | Population Tubulin-Different-Phenotype (%) [1]: 0.28% and 0% | Population Apoptotic (%) [2]: 36.84% and 47.06% | Population Fragmented Nuclei (%) [2]: 0.57% and 3.31% | Population Healthy Nuclei (%) [2]: 88.51% and 85.43% | Population Hoechst High Intensity Objects (%) [2]: 0% | Population Membrane Permeable-Phenotype (%) [2]: 1.95% and 3.88% | Population Mitochondria Different-Phenotype (%) [2]: 0.32% and 6.98% | Population Mitotic Cells (%) [2]: 63.16% and 52.94% | Population Normal (%) [2]: 100% | Population Pyknosed Nuclei (%) [2]: 10.92% and 11.26% | Population Tubulin-Different-Phenotype (%) [2]: 3.25% and 0.78% | Total Cell Count [2]: 348 and 151 | Population Apoptotic (%) [3]: 54.55% and 80% | Population Fragmented Nuclei (%) [3]: 3.12% and 6.67% | Population Healthy Nuclei (%) [3]: 86.79% and 84.24% | Population Hoechst High Intensity Objects (%) [3]: 0% and 0.6% | Population Membrane Permeable-Phenotype (%) [3]: 1.48% and 3.6% | Population Mitochondria Different-Phenotype (%) [3]: 0% and 5.04% | Population Mitotic Cells (%) [3]: 45.45% and 20% | Population Normal (%) [3]: 100% and 99.4% | Population Pyknosed Nuclei (%) [3]: 10.09% and 9.09% | Population Tubulin-Different-Phenotype (%) [3]: 0.42% and 0% | Population Apoptotic (%) [4]: 38.3% and 31.25% | Population Fragmented Nuclei (%) [4]: 0.43% and 1.99% | Population Healthy Nuclei (%) [4]: 89.42% and 90.05% | Population Hoechst High Intensity Objects (%) [4]: 0.22% and 0% | Population Membrane Permeable-Phenotype (%) [4]: 1.45% and 3.31% | Population Mitochondria Different-Phenotype (%) [4]: 0.48% and 3.87% | Population Mitotic Cells (%) [4]: 61.7% and 68.75% | Population Normal (%) [4]: 99.78% and 100% | Population Pyknosed Nuclei (%) [4]: 10.15% and 7.96% | Population Tubulin-Different-Phenotype (%) [4]: 1.45% and 0.55% | Total Cell Count [4]: 464 and 201 | Population Apoptotic (%) [5]: 50% and 51.52% | Population Fragmented Nuclei (%) [5]: 3.72% and 3.91% | Population Healthy Nuclei (%) [5]: 89.03% and 84.34% | Population Hoechst High Intensity Objects (%) [5]: 0% | Population Membrane Permeable-Phenotype (%) [5]: 1.47% and 2.11% | Population Mitochondria Different-Phenotype (%) [5]: 0% and 2.95% | Population Mitotic Cells (%) [5]: 50% and 48.48% | Population Normal (%) [5]: 100% | Population Pyknosed Nuclei (%) [5]: 7.24% and 11.74% | Population Tubulin-Different-Phenotype (%) [5]: 1.02% and 1.27% | Population Apoptotic (%) [6]: 54.05% and 54.84% | Population Fragmented Nuclei (%) [6]: 2.19% and 2.47% | Population Healthy Nuclei (%) [6]: 89.7% and 89.01% | Population Hoechst High Intensity Objects (%) [6]: 0% | Population Membrane Permeable-Phenotype (%) [6]: 1.1% and 1.23% | Population Mitochondria Different-Phenotype (%) [6]: 0.12% and 1.23% | Population Mitotic Cells (%) [6]: 45.95% and 45.16% | Population Normal (%) [6]: 100% | Population Pyknosed Nuclei (%) [6]: 8.11% and 8.52% | Population Tubulin-Different-Phenotype (%) [6]: 1.47% and 0.31% | Total Cell Count [6]: 913 and 364

Cl.O=S(=O)(c1cccc2c(I)cccc12)N1CCCNCC1
Population Apoptotic (%) [1]: 56.67% and 27.27% | Population Fragmented Nuclei (%) [1]: 2.94% and 4.55% | Population Healthy Nuclei (%) [1]: 89.04% and 87.12% | Population Hoechst High Intensity Objects (%) [1]: 0% | Population Membrane Permeable-Phenotype (%) [1]: 1.5% and 1.74% | Population Mitochondria Different-Phenotype (%) [1]: 0.3% and 6.09% | Population Mitotic Cells (%) [1]: 43.33% and 72.73% | Population Normal (%) [1]: 100% | Population Pyknosed Nuclei (%) [1]: 8.02% and 8.33% | Population Tubulin-Different-Phenotype (%) [1]: 1.2% and 0% | Total Cell Count [1]: 374 and 132 | Population Apoptotic (%) [2]: 35.59% and 25% | Population Fragmented Nuclei (%) [2]: 1.04% and 0.7% | Population Healthy Nuclei (%) [2]: 86.75% and 74.13% | Population Hoechst High Intensity Objects (%) [2]: 0% | Population Membrane Permeable-Phenotype (%) [2]: 1.67% and 4.72% | Population Mitotic Cells (%) [2]: 64.41% and 75% | Population Normal (%) [2]: 100% | Population Pyknosed Nuclei (%) [2]: 12.22% and 25.17% | Population Tubulin-Different-Phenotype (%) [2]: 5.73% and 1.89% | Population Apoptotic (%) [3]: 47.27% and 30.77% | Population Fragmented Nuclei (%) [3]: 1.85% and 3.49% | Population Healthy Nuclei (%) [3]: 86.83% and 88.95% | Population Hoechst High Intensity Objects (%) [3]: 0% and 0.58% | Population Membrane Permeable-Phenotype (%) [3]: 1.42% and 0.65% | Population Mitochondria Different-Phenotype (%) [3]: 0% and 4.58% | Population Mitotic Cells (%) [3]: 52.73% and 69.23% | Population Normal (%) [3]: 100% and 99.42% | Population Pyknosed Nuclei (%) [3]: 11.32% and 7.56% | Population Tubulin-Different-Phenotype (%) [3]: 0.47% and 1.96% | Total Cell Count [3]: 486 and 173 | Population Apoptotic (%) [4]: 46.38% and 25% | Population Fragmented Nuclei (%) [4]: 1.31% and 1.69% | Population Healthy Nuclei (%) [4]: 87.4% and 73.6% | Population Hoechst High Intensity Objects (%) [4]: 0% | Population Membrane Permeable-Phenotype (%) [4]: 0.94% and 3.82% | Population Mitotic Cells (%) [4]: 53.62% and 75% | Population Normal (%) [4]: 100% | Population Pyknosed Nuclei (%) [4]: 11.29% and 24.72% | Population Tubulin-Different-Phenotype (%) [4]: 1.87% and 3.05% | Population Apoptotic (%) [5]: 40% and 50% | Population Fragmented Nuclei (%) [5]: 1.92% and 2.4% | Population Healthy Nuclei (%) [5]: 89.6% and 90.07% | Population Hoechst High Intensity Objects (%) [5]: 0% | Population Membrane Permeable-Phenotype (%) [5]: 0.88% and 3.42% | Population Mitochondria Different-Phenotype (%) [5]: 0% and 2.66% | Population Mitotic Cells (%) [5]: 60% and 50% | Population Normal (%) [5]: 100% | Population Pyknosed Nuclei (%) [5]: 8.47% and 7.53% | Population Tubulin-Different-Phenotype (%) [5]: 0.88% and 2.28% | Population Apoptotic (%) [6]: 44.03% and 45.31% | Population Fragmented Nuclei (%) [6]: 1.9% and 3.72% | Population Healthy Nuclei (%) [6]: 82.95% and 72.49% | Population Hoechst High Intensity Objects (%) [6]: 0.1% and 0% | Population Membrane Permeable-Phenotype (%) [6]: 1.26% and 4.62% | Population Mitochondria Different-Phenotype (%) [6]: 0.46% and 7.18% | Population Mitotic Cells (%) [6]: 55.97% and 54.69% | Population Normal (%) [6]: 99.9% and 100% | Population Pyknosed Nuclei (%) [6]: 15.14% and 23.79% | Population Tubulin-Different-Phenotype (%) [6]: 3.21% and 4.62%
